Screening results deposited in PubChem BioAssay by Broad Institute.
Hits are enriched below; roughly 0.92% of the tested compounds scored in any of these assays.
FN deposit inh – inhibitors of fibronectin matrix deposition, primary screen, AH1F cells, Alexa488-fibronectin fluorescence, plate reader; hit rate 0.086% among 350,000; AH1F fibroblasts, overnight; inhibition, % at 12.6 µM; AID 743247, 2014;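 active = mean inhibition across replicates of 30% or more, regardless of how many single replicates reach that level; inconclusive = mean under 30% yet at least half of replicates reach 30%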;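 also: positive control wells lacked labelled fibronectin entirely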
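Assay system: AH1F fibroblasts assembling fluorescent fibronectin matrix; Amount: 10000 AH1F cells per well; Buffer or medium: DMEM, 2% serum; Probe or stimulus: Alexa488-fibronectin, 24 nM final in well; Doses: single compound dose, delivered by pin transfer; Incubation: 1 h adhesion, overnight exposure; Measured by: fluorescence 485/525 nm; Read-out: fibronectin deposition inhibition.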
MLL AF4-AF9 inh – inhibitors of AF4 peptide binding to AF9, primary screen, biochemical, AlphaScreen, biotin-AF4 peptide, FLAG-AF9, single point; Protein AF-9 (Homo sapiens), P42568; inhibition, % at 10 µM; hit rate 0.47% among 350,000; AID 651704, 2012;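 active = every replicate reaching a set inhibition limit, whatever the replicate mean, cut at about 25% in these data; inconclusive = mean inhibition reaches that limit but some replicates miss it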;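 also: 0% = plate neutral control median and 100% = total signal loss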
RAD52 inh – RAD52 DNA annealing inhibitors, primary screen, biochemical, FRET, single point, set 2 | DNA repair protein RAD52 homolog (Homo sapiens), P43351 | AID 651710, 2012 | hit rate 0.46% among 360,000 | inhibition, % at 18.7 µM | recombinant RAD52 DNA annealing, FRET fluorescence;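 active = every replicate showing at least 50% inhibition; inconclusive = mean inhibition at least 50% but not in every replicate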
RAD54 inh – inhibitors of human RAD54 branch migration, primary screen, biochemical, fluorescence, single point; RAD54 Holliday junction branch migration, FAM/BHQ fluorescence; inhibition, % at 10.4 µM; hit rate 0.14% among 360,000;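 active = mean normalized replicate activity at least 40 and at least half of replicates scoring 40 or more; inconclusive = only one of the two criteria met; inactive = mean below 40 and under half of replicates reaching 40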;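 also: 0% = median of neutral control wells and 100% = median of positive control wells; inhibitors cause a drop in the FAM fluorescence signal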
Target sequence (Q92698 whole entry, looked up): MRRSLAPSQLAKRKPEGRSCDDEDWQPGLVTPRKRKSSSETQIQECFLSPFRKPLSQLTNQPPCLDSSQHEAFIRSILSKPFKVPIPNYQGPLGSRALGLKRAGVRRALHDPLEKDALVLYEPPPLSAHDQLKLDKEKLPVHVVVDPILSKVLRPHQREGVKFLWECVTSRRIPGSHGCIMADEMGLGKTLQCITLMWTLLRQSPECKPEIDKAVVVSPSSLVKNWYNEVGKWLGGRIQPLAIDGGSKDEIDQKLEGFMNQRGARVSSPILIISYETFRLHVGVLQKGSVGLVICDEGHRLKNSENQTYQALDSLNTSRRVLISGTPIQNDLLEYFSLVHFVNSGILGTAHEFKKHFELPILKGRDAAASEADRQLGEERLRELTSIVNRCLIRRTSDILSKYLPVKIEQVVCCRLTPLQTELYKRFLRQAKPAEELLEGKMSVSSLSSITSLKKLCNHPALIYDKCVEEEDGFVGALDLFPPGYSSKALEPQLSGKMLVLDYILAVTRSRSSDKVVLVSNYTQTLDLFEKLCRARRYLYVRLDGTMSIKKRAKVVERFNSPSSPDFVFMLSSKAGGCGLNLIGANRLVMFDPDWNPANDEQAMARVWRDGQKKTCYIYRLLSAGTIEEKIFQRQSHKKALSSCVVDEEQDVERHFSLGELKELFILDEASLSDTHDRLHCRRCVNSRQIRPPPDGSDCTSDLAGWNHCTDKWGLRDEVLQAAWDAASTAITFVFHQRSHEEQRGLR
Glyco luc inh – increase of ERlucT glycosylation luciferase signal, primary screen, N-linked glycosylation inhibitor project, D54 ERlucT cells, luminescence, set 2 | D54 ERlucT glycosylation luciferase reporter, 24 h; percent of 100 nM tunicamycin response | reporter increase, % at 12.5 µM | hit rate 0.23% among 360,000;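 active = mean luciferase reporter signal, scaled so untreated is 0 and the glycosylation-blocking control 100, at or above a set limit in every replicate; inconclusive = mean reaches the limit but not every replicate does; inactive = mean below the limit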;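 also: luciferase carries N-glycosylation sites so blocking glycosylation raises the light; 0% = median of neutral control wells and 100% = median of 100 nM tunicamycin wells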
DNA binding – DNA binding of candidate compounds, dose response, artefact control for RAD54 inhibitor project, biochemical, fluorescence polarization, cherry-pick; Acridine orange-DNA displacement, 20 min; AID 651673, 2012; shares compounds with RAD54 inh; AC50, µM (top dose mostly 35 µM), without a hit: top-dose activity change, negative = DNA binding; hit rate 8% among 460;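 active = signal drop giving an AC50 within twice the top valid tested concentration of each sample, actives reach about 35 µM in these data; inactive = activity opposite to expected, plus the rest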;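 also: polarization loss reports compound binding to salmon sperm DNA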
DNA binder FP – DNA-binding compounds via dye displacement, dose response, artefact control for RAD52 inhibitor project, biochemical, fluorescence polarization, cherry-pick; AID 652128, 2013; hit rate 8% among 1,000; Salmon sperm DNA/acridine orange FP displacement; AC50, µM; shares compounds with RAD52 inh;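 active = fitted half-maximal concentration for signal loss at or below twice the highest dose tested, in every separate run, actives reach about 64 µM in these data; inconclusive = runs disagree, or flat partial signal loss, or poor fit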
* hit, by the source's call; i = inactive; ? = inconclusive; nt = not tested or not shown.

SMILES	FN deposit inh	MLL AF4-AF9 inh	RAD52 inh	RAD54 inh	Glyco luc inh	DNA binding	others
O=C(Nc1cccc([N+](=O)[O-])c1)c1cc(S(=O)(=O)N2CCOCC2)cs1	7	1	-2	57*	-2	-9%
COc1ccc(-c2cc(NC=O)c3ncc(-c4cccc(C(=O)NCCN(C)C)c4)n3c2)cn1	nt	9	81*	95*	-6	-11%	DNA binder FP=i
CCN(CC)CCCNc1nc(-c2ccccc2)nc2ccccc12	-6	nt	nt	85*	8	-8%
O=C(NC1CCCCC1)N[C@@H]1C=C[C@H](CC(=O)N2CCOCC2)O[C@H]1CO	nt	-1	14	4	nt	nt
CN1CCCC1CCNc1ccc2c(=O)c3ccccc3oc2c1 (centres undefined)	14	-12	44	92*	9	-13%
Cn1c(C(=O)NCCCN2CCN(c3ccccc3F)CC2)cc2c(=O)n(C)c3ccccc3c21	0	10	-2	-13	8	nt
CCN(CC)CCNC(=O)c1cc2c(=O)n(CC)c3ccccc3c2s1	2	2	-5	28	11	nt
O=C(CN1CCCC1)Nc1ccc(-c2nc3cc(NC(=O)CN4CCCC4)ccc3o2)cc1	nt	nt	nt	?	-9	-22%
CCCN(CCC)CCCNC(=O)c1cc2c(=O)[nH]c3ccccc3c2s1	-4	1	10	51*	4	-14%
CC1CCN(CCCNC(=O)c2cc3c(=O)n(C)c4ccccc4c3n2C)CC1	-5	1	27	59*	18	-17%
COc1ccc2c3c(n(C)c2c1)[C@@H](CO)NCC31CN(C(C)=O)C1	nt	0	nt	nt	nt	nt
O=C(CN1CCCCC1)n1c2ccccc2c2ccccc21	-25	nt	61*	100*	13	2%	DNA binder FP=i
CCOC(=O)c1c(NC(=O)c2ccc(S(=O)(=O)N3CCOCC3)cc2)sc2c1CC(C)(C)NC2(C)C	4	-3	-13	3	2	nt
C[C@@H]1CN([C@@H](C)CO)C(=O)c2cccc(NS(=O)(=O)c3cccs3)c2O[C@H]1CN(C)CC1CCCCC1	7	0	-4	5	nt	nt
COc1cccc(-c2ccc3c(c2)[C@@H]2[C@@H](CCN2C(=O)c2ccccc2F)[C@H](CO)N3C)c1	5	4	26	7	nt	nt
COc1ccc(S(=O)(=O)/N=C2/C=CC(=O)C(C)=C2C)cc1	nt	nt	nt	-2	1	nt
CNC[C@H]1Oc2ccc(NS(=O)(=O)c3cccs3)cc2C(=O)N([C@@H](C)CO)C[C@@H]1C	3	-3	8	8	nt	nt
O=C(Nc1ccccc1)c1cc(S(=O)(=O)N2CCOCC2)cs1	nt	nt	nt	?	1	-3%
O=C(c1ccccc1F)N1CC[C@@H]2[C@H](CO)Nc3ccc(Br)cc3[C@@H]21	-3	3	-27	-8	nt	nt
CC(C)NC1CCC(Nc2ccnc3cc(Cl)ccc23)CC1 (centres undefined)	5	-5	-20	?	0	-19%
CCN1C(=O)CCN(C2CCCC2)c2nc(Nc3ccc(C(=O)NC4CCN(C)CC4)cc3OC)ncc21	18	6	63*	?	55*	3%	DNA binder FP=i
Cc1ccc2nc(N(CCCN(C)C)C(=O)c3ccc4c(c3)CCCC4)sc2c1	-3	nt	nt	26	-9	nt
COc1ccc(N2C(=O)CSC23CCCCC3)cc1	-7	nt	nt	?	1	-9%
C=CCn1cc(C(=O)NCCCOC)c(=O)c2cc(S(=O)(=O)N(CC)CC)ccc21	-6	nt	nt	nt	2	nt
C[C@@H]1CN([C@@H](C)CO)C(=O)c2cc(C3=CCCC3)cnc2O[C@H]1CN(C)Cc1ccccc1C(=O)O	-3	-3	5	3	nt	nt
SMILES	FN deposit inh	MLL AF4-AF9 inh	RAD52 inh	RAD54 inh	Glyco luc inh	DNA binding	others
CCC(=O)NC[C@@H]1[C@H](c2ccc(C3=CCCC3)cc2)[C@H](CO)N1C(=O)C1CC1	-4	nt	nt	-1	nt	nt
CCN1CCN(CCCNC(=O)c2cc3c(=O)oc4ccc(C)cc4c3s2)CC1	9	2	21	53*	1	-23%
Cc1ccc(-c2nc(N3CCN(C)CC3)c3ccccc3n2)cc1	6	2	5	57*	5	-15%
Cn1nc(-c2ccccn2)nc2c(=O)n(C)c(=O)nc1-2	13	-7	6	61*	-23	12%
CCN1CCN(c2cc(C)c3cc(NC(=S)N4CCCC(C)C4)ccc3n2)CC1 (centres undefined)	9	15	52*	63*	-7	1%	DNA binder FP=i
CCN(CC)CCCNc1nc2cc(OC)c(OC)cc2c2nc(-c3ccccc3)nn12	-18	nt	nt	106*	41*	0%
CCN=C1NC(c2ccccc2)C(C(=O)OC)=C(C)N1Cc1ccc(C(F)(F)F)cc1 (centres undefined)	12	nt	32	nt	nt	nt
CN1CCN(c2ccc(NC(=O)c3ccc(-c4ccccc4F)o3)cc2)CC1	-5	7	10	24	-5	nt	DNA binder FP=i
Cn1nc(-c2ccccc2)c(CO)c1Oc1cccc(C(F)(F)F)c1	5	-2	-2	nt	0	nt
Oc1ccc(Nc2nc(N3CCCC3)c3ccccc3n2)cc1	12	nt	67*	60*	53*	i	DNA binder FP=i
CCN(CC)CCOc1c(Br)ccc2c1sc1nc3n(c(=O)c12)CCC3	-7	nt	nt	86*	67*	-8%
COc1cc2nc(NCCCN3CCN(C)CC3)n3nc(-c4ccccc4)nc3c2cc1OC	-11	nt	nt	102*	5	4%
CCOC(=O)c1cnc2c(Cl)cccc2c1NCCCN1CCOCC1	-1	-1	16	?	-3	-22%
CCOCCCNC(=S)Nc1ccc2nc(N3CCCC3)cc(C)c2c1	nt	nt	nt	60*	0	-8%
CC(=O)N(C)C[C@@H]1Oc2ccc(N(C)C)cc2CC(=O)N(C)C[C@@H]1C	-4	nt	nt	nt	nt	nt
COCCNC(=O)C[C@@H]1CC[C@H]2[C@@H](COC[C@H](O)CN2S(=O)(=O)c2ccccc2C)O1	-5	-2	19	-7	nt	nt
Cn1cc(C(=O)N/N=C/C(Br)=C\c2ccccc2)ccc1=O	nt	nt	nt	-7	?	nt
CCN1CCN(c2cc(C)c3cc(NC(=S)N4CC(C)CC(C)C4)ccc3n2)CC1 (centres undefined)	-7	7	52*	?	-6	-9%	DNA binder FP=i
Cc1nc2cc(C(=O)O)ccc2n1C1CCCCC1	nt	9	0	-11	0	nt
